In brackets after ≈: the same amount, converted by molar mass.
Columns and labels:
Pichia kudriavzevii = assay: Anticandida activity against Candida krusei clinical isolate assessed as growth inhibition after 24 hrs by broth microdilution method; format: functional
Outline: (§1)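 Clinical Candida isolates subcultured for purity and optimal growth before testing; compounds dissolved in DMSO. Broth microdilution per NCCLS in Sabouraud dextrose broth, serial dilutions, inoculum about 10³/mL, with growth control and medium-only control; 24 h incubation at 37 °C. MIC is the lowest concentration giving complete visible inhibition.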

[1] = tested on: Streptococcus alpha-hemolyticus; assay: Antibacterial activity against Streptococcus alpha-hemolyticus assessed as growth inhibition after 18 to 22 hrs by broth microdilution method
Proteus mirabilis = assay: Antibacterial activity against Proteus mirabilis assessed as growth inhibition after 18 to 22 hrs by broth microdilution method; format: functional
Outline: (§2)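 Bacterial isolates subcultured for purity, identified conventionally. Broth microdilution per NCCLS in Mueller-Hinton II broth; plates with growth control (no compound) and medium-only control, incubated 18-22 h at 35 °C. MIC taken as lowest concentration giving complete growth inhibition by unaided eye.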

Escherichia coli = assay: Antibacterial activity against Escherichia coli assessed as growth inhibition after 18 to 22 hrs by broth microdilution method; format: functional; outline: as §2
Staphylococcus aureus = assay: Antibacterial activity against Staphylococcus aureus assessed as growth inhibition after 18 to 22 hrs by broth microdilution method; format: functional; outline: as §2
[Candida] sake = Anticandida activity against Candida sake clinical isolate assessed as growth inhibition after 24 hrs by broth microdilution method; format: functional; conditions: Fermentozyma sake; outline: as §1
Enterobacter sp. = assay: Antibacterial activity against Enterobacter spp. assessed as growth inhibition after 18 to 22 hrs by broth microdilution method; format: functional; outline: as §2
Staphylococcus warneri = assay: Antibacterial activity against Staphylococcus warneri assessed as growth inhibition after 18 to 22 hrs by broth microdilution method; format: functional; outline: as §2
Nakaseomyces glabratus = assay: Anticandida activity against Candida glabrata clinical isolate assessed as growth inhibition after 24 hrs by broth microdilution method; format: functional; outline: as §1
Klebsiella oxytoca = assay: Antibacterial activity against Klebsiella oxytoca assessed as growth inhibition after 18 to 22 hrs by broth microdilution method; format: functional; outline: as §2
Candida tropicalis = assay: Anticandida activity against Candida tropicalis clinical isolate assessed as growth inhibition after 24 hrs by broth microdilution method; format: functional; outline: as §1
Enterococcus faecalis = assay: Antibacterial activity against […] assessed as growth inhibition after 18 to 22 hrs by broth microdilution method; format: functional; outline: as §2
Candida parapsilosis = assay: Anticandida activity against Candida parapsilosis clinical isolate assessed as growth inhibition after 24 hrs by broth microdilution method; format: functional; conditions: Lodderomyces parapsilosis; outline: as §1
Candida albicans = assay: Anticandida activity against Candida albicans clinical isolate assessed as growth inhibition after 24 hrs by broth microdilution method; format: functional; outline: as §1

| SMILES | MIC (Pichia kudriavzevii) [µg/mL] | MIC [1] [µg/mL] | MIC (Proteus mirabilis) [µg/mL] | MIC (Escherichia coli) [µg/mL] | MIC (Staphylococcus aureus) [µg/mL] | MIC ([Candida] sake) [µg/mL] | MIC (Enterobacter sp.) [µg/mL] | MIC (Staphylococcus warneri) [µg/mL] | MIC (Nakaseomyces glabratus) [µg/mL] | MIC (Klebsiella oxytoca) [µg/mL] | MIC (Candida tropicalis) [µg/mL] | MIC (Enterococcus faecalis) [µg/mL] | MIC (Candida parapsilosis) [µg/mL] | MIC (Candida albicans) [µg/mL] |
| --- | --- | --- | --- | --- | --- | --- | --- | --- | --- | --- | --- | --- | --- | --- |
| CCCCC/C(C)=N/Nc1nc(-c2ccc(Cl)cc2Cl)cs1 | 4 (≈ 11.2 µM) | > 256 | > 256 | > 256 | > 256 | 16 (≈ 44.9 µM) | > 256 | > 256 | 2 (≈ 5.61 µM) | > 256 | 4 (≈ 11.2 µM) | > 256 | 16 (≈ 44.9 µM) | 2 (≈ 5.61 µM) |
| C/C(CC(C)C)=N\Nc1nc(-c2ccc(Cl)cc2Cl)cs1 | 256 (≈ 748 µM) | > 256 | > 256 | > 256 | > 256 | 256 (≈ 748 µM) | > 256 | > 256 | 128 (≈ 374 µM) | > 256 | 256 (≈ 748 µM) | > 256 | 256 (≈ 748 µM) | 256 (≈ 748 µM) |
| C=CCC/C(C)=N/Nc1nc(-c2ccc(Cl)cc2Cl)cs1 | 8 (≈ 23.5 µM) | > 256 | > 256 | > 256 | > 256 | 256 (≈ 752 µM) | > 256 | > 256 | 4 (≈ 11.8 µM) | > 256 | 8 (≈ 23.5 µM) | > 256 | 256 (≈ 752 µM) | 2 (≈ 5.88 µM) |
| CCCC/C(CC)=N/Nc1nc(-c2ccc(Cl)cc2Cl)cs1 | 4 (≈ 11.2 µM) | > 256 | > 256 | > 256 | > 256 | 8 (≈ 22.5 µM) | > 256 | > 256 | 4 (≈ 11.2 µM) | > 256 | 4 (≈ 11.2 µM) | > 256 | 8 (≈ 22.5 µM) | 2 (≈ 5.61 µM) |
| CCCCCC/C(C)=N/Nc1nc(-c2ccc(Cl)cc2Cl)cs1 | 4 (≈ 10.8 µM) | > 256 | > 256 | > 256 | > 256 | 32 (≈ 86.4 µM) | > 256 | > 256 | 4 (≈ 10.8 µM) | > 256 | 4 (≈ 10.8 µM) | > 256 | 32 (≈ 86.4 µM) | 2 (≈ 5.4 µM) |
| CCCC/C(CC)=N/Nc1nc(-c2ccc(OC)cc2OC)cs1 | 256 (≈ 737 µM) | > 256 | > 256 | > 256 | > 256 | 256 (≈ 737 µM) | > 256 | > 256 | 128 (≈ 368 µM) | > 256 | 256 (≈ 737 µM) | > 256 | 256 (≈ 737 µM) | 128 (≈ 368 µM) |
| CCCCCC/C(C)=N/Nc1nc(-c2ccc(OC)cc2OC)cs1 | 256 (≈ 708 µM) | > 256 | > 256 | > 256 | > 256 | 256 (≈ 708 µM) | > 256 | > 256 | 64 (≈ 177 µM) | > 256 | 256 (≈ 708 µM) | > 256 | 256 (≈ 708 µM) | 64 (≈ 177 µM) |
| COc1ccc(-c2csc(N/N=C(\C)C3CCCCC3)n2)c(OC)c1 | 256 (≈ 712 µM) | > 256 | > 256 | > 256 | > 256 | 256 (≈ 712 µM) | > 256 | > 256 | 64 (≈ 178 µM) | > 256 | 256 (≈ 712 µM) | > 256 | 256 (≈ 712 µM) | 64 (≈ 178 µM) |
| COc1ccc(-c2csc(NN=C3CCCCCCC3)n2)c(OC)c1 | 256 (≈ 712 µM) | > 256 | > 256 | > 256 | > 256 | 256 (≈ 712 µM) | > 256 | > 256 | 256 (≈ 712 µM) | > 256 | 256 (≈ 712 µM) | > 256 | 256 (≈ 712 µM) | 64 (≈ 178 µM) |
| CC(C)=NNc1nc(-c2ccc(Cl)cc2Cl)cs1 | 8 (≈ 26.6 µM) | > 256 | > 256 | > 256 | > 256 | 8 (≈ 26.6 µM) | > 256 | > 256 | 2 (≈ 6.66 µM) | > 256 | 4 (≈ 13.3 µM) | > 256 | 8 (≈ 26.6 µM) | 2 (≈ 6.66 µM) |
| CC/C(C)=N/Nc1nc(-c2ccc(Cl)cc2Cl)cs1 | 8 (≈ 25.5 µM) | > 256 | > 256 | > 256 | > 256 | 8 (≈ 25.5 µM) | > 256 | > 256 | 4 (≈ 12.7 µM) | > 256 | 4 (≈ 12.7 µM) | > 256 | 8 (≈ 25.5 µM) | 2 (≈ 6.36 µM) |
| CCC/C(C)=N/Nc1nc(-c2ccc(Cl)cc2Cl)cs1 | 256 (≈ 780 µM) | > 256 | > 256 | > 256 | > 256 | 256 (≈ 780 µM) | > 256 | > 256 | 2 (≈ 6.09 µM) | > 256 | 4 (≈ 12.2 µM) | > 256 | 256 (≈ 780 µM) | 2 (≈ 6.09 µM) |
| CCC(CC)=NNc1nc(-c2ccc(Cl)cc2Cl)cs1 | 256 (≈ 780 µM) | > 256 | > 256 | > 256 | > 256 | 256 (≈ 780 µM) | > 256 | > 256 | 4 (≈ 12.2 µM) | > 256 | 4 (≈ 12.2 µM) | > 256 | 256 (≈ 780 µM) | 0.5 (≈ 1.52 µM) |
| CC(C)(O/N=C(\C(=O)N[C@@H]1C(=O)N2C(C(=O)[O-])=C(C[n+]3ccccc3)CS[C@H]12)c1csc(N)n1)C(=O)O [CEFTAZIDIME] |  | 4 (≈ 7.32 µM) | 8 (≈ 14.6 µM) | 4 (≈ 7.32 µM) | 2 (≈ 3.66 µM) |  | 8 (≈ 14.6 µM) | 4 (≈ 7.32 µM) |  | 8 (≈ 14.6 µM) |  | 4 (≈ 7.32 µM) |  |  |
| OC(Cn1cncn1)(Cn1cncn1)c1ccc(F)cc1F [FLUCONAZOLE] | 4 (≈ 13.1 µM) |  |  |  |  | 4 (≈ 13.1 µM) |  |  | 4 (≈ 13.1 µM) |  | 4 (≈ 13.1 µM) |  | 4 (≈ 13.1 µM) | 4 (≈ 13.1 µM) |
| COC1=CC(=O)C[C@@H](C)[C@]12Oc1c(Cl)c(OC)cc(OC)c1C2=O [GRISEOFULVIN] | 8 (≈ 22.7 µM) |  |  |  |  | 8 (≈ 22.7 µM) |  |  | 4 (≈ 11.3 µM) |  | 8 (≈ 22.7 µM) |  | 8 (≈ 22.7 µM) | 4 (≈ 11.3 µM) |
